In this assay the target is cAMP-dependent protein kinase catalytic subunit alpha (Homo sapiens) (UniProt P17612). Description: inhibition of human PKA kinase activity – biochemical, Caliper mobility shift, dry powder samples, set 2, dose response (AID 588629). Conditions: Recombinant PKA, peptide phosphorylation; for % substrate conversion (lower = inhibition): at 10 µM (top of the series). In a few lines: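 System: recombinant His-tagged human PKA catalytic fragment, purified enzyme; also added: 3 µM Peptide 21, 12 µM ATP; timing: kinase reaction with compound, 1 h at room temperature; technique: Microfluidic electrophoresis, EDTA-stopped endpoint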

This is an account of results in PubChem BioAssay AID588629 (Broad Institute, 2011).

Results filed as inconclusive are left out. The source made the active and inactive calls.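 Rule for the calls: active = every test run called active, with signal falling and half-effect dose at or below the top valid dose; inconclusive = test runs give conflicting calls; inactive = all test runs inactive.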

For `COc1ccccc1N=C1NC(=O)/C(=C/c2ccc(F)cc2)S1`, the “% substrate conversion (lower = inhibition)” value was “inactive”. Still for that read-out and setting: in the case of `COc1ccccc1N=C1NC(=O)/C(=C/c2ccc(Cl)cc2)S1` it was “inactive”; in that of `CC(C)c1ccc(NC(=O)c2cccs2)c(-c2nc3ccccc3[nH]c2=O)c1`, “inactive”.

`COc1cc(/C=C2\SC(=Nc3ccc(F)cc3)NC2=O)ccc1O`: the “% substrate conversion (lower = inhibition)” value was “inactive”. Still for that read-out and setting: under `O=C(Nc1ccc(Cl)cc1-c1nc2ccccc2[nH]c1=O)c1cccs1` stands “inactive”.

Consider `COc1ccccc1N=C1NC(=O)/C(=C/c2ccc3c(c2)OC(F)(F)O3)S1`, for which the “% substrate conversion (lower = inhibition)” value was “inactive”.

For the compound `COc1cc(/C=C2\SC(=Nc3ccccc3OC)NC2=O)ccc1O`, the “% substrate conversion (lower = inhibition)” value was “inactive”. Still for that read-out and setting: under `O=C(Nc1ccccc1-c1nc2ccccc2[nH]c1=O)C1CCCCC1` stands “inactive”; under `COc1ccccc1N=C1NC(=O)/C(=C/c2cc(C)on2)S1`, “inactive”. Same read-out and setting: in the case of `COc1ccccc1N=C1NC(=O)/C(=C/C2CCCCC2)S1` it was “inactive”; in that of `COc1ccc(/C=C2\SC(=Nc3ccccc3OC)NC2=O)cc1`, “inactive”; in that of `COc1cccc(/C=C2\SC(=Nc3ccccc3OC)NC2=O)c1`, “inactive”. Still for that read-out and setting: in the case of `O=C(Nc1ccccc1-c1nc2ccccc2[nH]c1=O)c1cccc(F)c1` it was “inactive”; in that of `Nc1ccccc1-c1nc2ccccc2[nH]c1=O`, “inactive”; in that of `COc1ccccc1N=C1NC(=O)/C(=C/c2ccccc2)S1`, “inactive”. In the case of `O=C(Nc1ccccc1-c1nc2ccccc2[nH]c1=O)c1ccc(F)cc1`, the “% substrate conversion (lower = inhibition)” value is “inactive”. The same measure, in the same setting: under `COc1ccccc1N=C1NC(=O)/C(=C/c2cc(Cl)cc(Cl)c2O)S1` stands “inactive”; under `COc1ccccc1N=C1NC(=O)/C(=C/c2ccc(C)cc2)S1`, “inactive”. The same measure, in the same setting: in the case of `O=C(Nc1ccccc1-c1nc2ccccc2[nH]c1=O)c1ccccn1` it was “inactive”; in that of `COc1cc(/C=C2\SC(=NC(C)(C)C)NC2=O)ccc1O`, “inactive”; in that of `COc1ccccc1N=C1NC(=O)/C(=C/c2cccc(Cl)c2)S1`, “inactive”. Still for that read-out and setting: in the case of `COc1ccccc1N=C1NC(=O)/C(=C/c2ccc(OC)c(OC)c2)S1` it was “inactive”.

`COc1cc(/C=C2\SC(=Nc3cccc(F)c3)NC2=O)ccc1O`: the “% substrate conversion (lower = inhibition)” value was “inactive”. As to `COc1ccc(-n2ncc3cnc(Nc4ccc(N5CCN(C)CC5)c(OC)c4)nc32)cc1`, the “% substrate conversion (lower = inhibition)” value is “inactive”. The same measure, in the same setting: under `COc1cc(/C=C2\SC(=Nc3ccccc3OC)NC2=O)ccc1F` stands “inactive”; under `COc1ccccc1N=C1NC(=O)CS1`, “inactive”. On to `COc1cc(/C=C2\SC(=Nc3ccccc3Cl)NC2=O)ccc1O`, for which the IC50 is 3.66 µM.

Turning to `COc1cc(/C=C2\SC(=Nc3cccnc3)NC2=O)ccc1O`, the “% substrate conversion (lower = inhibition)” value was “inactive”. Take `COc1ccccc1N=C1NC(=O)/C(=C/c2nc(C)cs2)S1`: the “% substrate conversion (lower = inhibition)” value was “inactive”. Same read-out and setting: in the case of `COc1ccccc1N=C1NC(=O)/C(=C/c2ccc3c(c2)OCO3)S1` it was “inactive”. As for `COc1cc(/C=C2\SC(N)=NC2=O)ccc1O`, the “% substrate conversion (lower = inhibition)” value was “inactive”. The same measure, in the same setting: in the case of `COc1ccccc1N=C1NC(=O)/C(=C/c2ccc3c(c2)OCCO3)S1` it was “inactive”; in that of `COc1ccccc1N=C1NC(=O)/C(=C/c2ccc(-c3cccnc3)cc2)S1`, “inactive”; in that of `COc1ccccc1N=C1NC(=O)/C(=C/C(C)C)S1`, “inactive”.

`COc1cc(/C=C2\SC(=NC(C)C)NC2=O)ccc1O`: the “% substrate conversion (lower = inhibition)” value is “inactive”. On the same count and under the same terms, under `COc1ccccc1N=C1NC(=O)/C(=C/c2ccccc2Cl)S1` stands “inactive”. The same measure, in the same setting: in the case of `COc1ccccc1N=C1NC(=O)/C(=C/c2ccc(Cl)c(Cl)c2)S1` it was “inactive”. Same read-out and setting: in the case of `COc1ccc(/C=C2\SC(=Nc3ccccc3OC)NC2=O)c(O)c1` it was “inactive”.

Regarding `COc1cc(/C=C2\SC(=Nc3ccc(Cl)cc3)NC2=O)ccc1O`, the “% substrate conversion (lower = inhibition)” value is “inactive”. The same measure, in the same setting: under `COc1ccccc1N=C1NC(=O)/C(=C/c2ccccc2F)S1` stands “inactive”; under `O=C(Nc1ccccc1-c1nc2cc(F)c(F)cc2[nH]c1=O)c1cccs1`, “inactive”. Same read-out and setting: in the case of `O=C(Nc1ccc(OC(F)(F)F)cc1-c1nc2ccccc2[nH]c1=O)c1cccs1` it was “inactive”; in that of `COc1cc(/C=C2/SC(=Nc3ccc(O)cc3)NC2=O)ccc1O`, “inactive”; in that of `COc1ccccc1N=C1NC(=O)/C(=C/c2cnn(C)c2)S1`, “inactive”. The same measure, in the same setting: in the case of `O=C(Nc1cc(F)ccc1-c1nc2ccccc2[nH]c1=O)c1cccs1` it was “inactive”; in that of `COc1ccccc1N=C1NC(=O)/C(=C/c2cccn2C)S1`, “inactive”. In the case of `COc1cc(/C=C2\SC(=NCc3ccccc3)NC2=O)ccc1O`, the concentration for half-maximal inhibition (IC50) is 2.9 µM. In the case of `COc1ccccc1Nc1nc(O)c(/C=C2/C=c3ccccc3=N2)s1`, the “% substrate conversion (lower = inhibition)” value was “inactive”. In the case of `O=C(Nc1ccccc1-c1nc2cc(Cl)c(Cl)cc2[nH]c1=O)c1cccs1`, the IC50 was 4.88 µM. For the compound `COc1ccccc1N=C1NC(=O)/C(=C/c2cccnc2)S1`, the “% substrate conversion (lower = inhibition)” value is “inactive”. On the same count and under the same terms, under `COc1cc(/C=C2\SC(=Nc3ccccc3F)NC2=O)ccc1O` stands “inactive”; under `O=c1[nH]c2ccccc2nc1-c1ccccc1NCc1cccs1`, “inactive”.

With `COc1ccccc1N=C1NC(=O)/C(=C/c2ccc(O)cc2)S1`, the “% substrate conversion (lower = inhibition)” value was “inactive”. On the same count and under the same terms, in the case of `O=C(Nc1ccc(F)cc1-c1nc2ccccc2[nH]c1=O)c1cccs1` it was “inactive”. Same read-out and setting: under `COc1ccc(C(=O)Nc2ccccc2-c2nc3ccccc3[nH]c2=O)cc1` stands “inactive”; under `COc1cc(/C=C2\SC(=Nc3ccncc3)NC2=O)ccc1O`, “inactive”; under `O=C(Nc1ccccc1-c1nc2ccccc2[nH]c1=O)c1cccs1`, “inactive”. As for `O=C(Nc1ccccc1-c1nc2ccccc2[nH]c1=O)c1cc2ccccc2s1`, the IC50 is 6.73 µM. `O=C1NC(=NCc2ccccc2)S/C1=C/c1ccc(O)cc1`: the “% substrate conversion (lower = inhibition)” value was “inactive”. For `COc1ccc(N=C2NC(=O)/C(=C/c3ccc(O)c(OC)c3)S2)cc1`, the “% substrate conversion (lower = inhibition)” value is “inactive”.

In the case of `COc1ccccc1N=C1NC(=O)/C(=C/c2ccc(C(C)C)cc2)S1`, the “% substrate conversion (lower = inhibition)” value was “inactive”.

In the case of `COc1ccccc1N=C1NC(=O)/C(=C/c2ccc(OC(F)(F)F)cc2)S1`, the “% substrate conversion (lower = inhibition)” value is “inactive”.

For `O=C(Nc1cc(Cl)ccc1-c1nc2ccccc2[nH]c1=O)c1cccs1`, the “% substrate conversion (lower = inhibition)” value was “inactive”. As for `COc1ccccc1N=C1NC(=O)/C(=C/c2ccccn2)S1`, the “% substrate conversion (lower = inhibition)” value was “inactive”. Consider `COc1ccccc1N=C1NC(=O)/C(=C/c2ccc(F)c(F)c2)S1`, for which the “% substrate conversion (lower = inhibition)” value was “inactive”. Still for that read-out and setting: under `COc1ccccc1N=C1NC(=O)/C(=C/c2ccc(C#N)cc2)S1` stands “inactive”; under `COc1ccccc1N=C1NC(=O)/C(=C/c2ccncc2)S1`, “inactive”.

In the case of `O=C(Nc1ccccc1-c1nc2ccccc2[nH]c1=O)c1cccnc1`, the “% substrate conversion (lower = inhibition)” value is “inactive”.

For `COc1ccccc1N=C1NC(=O)/C(=C/c2cccc(F)c2)S1`, the “% substrate conversion (lower = inhibition)” value was “inactive”. Same read-out and setting: in the case of `COc1ccccc1Nc1nc(O)c(/C=c2/ccc3c(c2)C=CN=3)s1` it was “inactive”; in that of `O=C(Nc1ccccc1-c1nc2ccccc2[nH]c1=O)c1ccncc1`, “inactive”. As for `COc1ccccc1/C=C1\SC(=Nc2ccccc2OC)NC1=O`, the “% substrate conversion (lower = inhibition)” value was “inactive”.
